# Measurements: ChEMBL document CHEMBL3286129, “Optimization of peptidomimetic boronates bearing a P3 bicyclic scaffold as proteasome inhibitors” (Eur J Med Chem, 2014)
# Activity calls are given as the source filed them. The calls are words filed in the database; no cut-off is given here.
# Experiments:
# [1] = Growth inhibition of human OVCAR3 cells; type: functional; conditions: OVCAR-3
# HT-29 = test: Growth inhibition of human HT-29 cells; type: functional
# IGROV-1 = test: Growth inhibition of human IGROV1 cells; type: functional
# COLO 205 = test: Growth inhibition of human COLO205 cells; type: functional
# [2] = Cytotoxicity against human renal cancer cells assessed as cell growth at 10 uM relative to control; type: functional; conditions: Cancer cell lines, read-out: Activity
# How it was run: (§1)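 Single-concentration screen against a panel of human cancer cell lines. Each value is the mean percent growth across the cell lines of that tumour subpanel.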
# Chymotrypsinogen A = Chymotrypsinogen A (Bos taurus, UniProt P00766); test: Inhibition of bovine pancreatic alpha-chymotrypsin using Suc-Leu-Leu-Val-Tyr-AMC as substrate by fluorescence assay
# How it was run: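 Enzyme incubated at 20 °C in 50 mM Tris pH 8.0, 100 mM NaCl, 5 mM EDTA, 7.5% DMSO with varied inhibitor concentrations. Substrate hydrolysis followed for 10 min. Ki from progress curves; mean of three determinations.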
# [3] = Growth inhibition of human UACC257 cells; type: functional
# MDA-MB-231 = test: Growth inhibition of human MDA-MB-231 cells; type: functional
# [4] = Cytotoxicity against human ovarian cancer cells assessed as cell growth at 10 uM relative to control; type: functional; conditions: Cancer cell lines, read-out: Activity; how it was run: as §1
# HOP-62 = test: Growth inhibition of human HOP62 cells; type: functional
# [5] = Growth inhibition of human BT549 cells; type: functional
# MCF7 = test: Growth inhibition of human MCF7 cells; type: functional
# [6] = Growth inhibition of human OVCAR5 cells; type: functional; conditions: OVCAR-5
# NCI-H322M = test: Growth inhibition of human NCI-H322M cells; type: functional
# SK-MEL-28 = test: Growth inhibition of human SK-MEL-28 cells; type: functional
# NCI-H23 = test: Growth inhibition of human NCI-H23 cells; type: functional
# A498 = test: Growth inhibition of human A498 cells; type: functional
# [7] = biological target: Proteasome Macropain subunit (Homo sapiens) (UniProt P49721); test: Inhibition of trypsin-like activity of 20S proteasome in human erythrocytes using Boc-Leu-Arg-Arg-AMC as substrate by fluorescence assay; type: cell-based
# How it was run: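 Human 20S proteasome 0.0025 mg/mL at 30 °C in 50 mM Tris pH 7.4, 50 mM NaCl, 0.5 mM EDTA, 0.03% SDS, 7.5% DMSO. Varied inhibitor concentrations; AMC release monitored continuously for 10 min, ex 380/em 460 nm. Ki derived from progress-curve IC50 fit.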
# NCI-H522 = test: Growth inhibition of human NCI-H522 cells; type: functional
# SNB-19 = test: Growth inhibition of human SNB19 cells; type: functional
# [8] = Cytotoxicity against human breast cancer cells assessed as cell growth at 10 uM relative to control; type: functional; conditions: Cancer cell lines, read-out: Activity; how it was run: as §1
# [9] = Growth inhibition of human HOP92 cells; type: functional
# RPMI-8226 = test: Growth inhibition of human RPMI8226 cells; type: functional
# A549 = test: Growth inhibition of human A549/ATCC cells; type: functional
# K562 = test: Growth inhibition of human K562 cells; type: functional
# [10] = Growth inhibition of human HCT15 cells; type: functional
# TK-10 = test: Growth inhibition of human TK10 cells; type: functional
# 786-0 = test: Growth inhibition of human 786-0 cells; type: functional
# U-251 = test: Growth inhibition of human U251 cells; type: functional
# PC-3 = test: Growth inhibition of human PC3 cells; type: functional
# CAKI-1 = test: Growth inhibition of human CAKI-1 cells; type: functional
# NCI-H226 = test: Growth inhibition of human NCI-H226 cells; type: functional
# [11] = Cytotoxicity against human CNSC cells assessed as cell growth at 10 uM relative to control; type: functional; conditions: read-out: Activity; how it was run: as §1
# ACHN = test: Growth inhibition of human ACHN cells; type: functional
# [12] = Growth inhibition of human LOXIMVI cells; type: functional; conditions: LOX IMVI
# [13] = Growth inhibition of human SF539 cells; type: functional
# [14] = Cytotoxicity against human leukemia cells assessed as cell growth at 10 uM relative to control; type: functional; conditions: read-out: Activity; how it was run: as §1
# [15] = Growth inhibition of human OVCAR8 cells; type: functional
# SK-MEL-2 = test: Growth inhibition of human SK-MEL-2 cells; type: functional
# [16] = read-out: LC50 (the source's name)
# Chain of Proteasome Macropain subunit (Homo sapiens) (P49721 whole entry): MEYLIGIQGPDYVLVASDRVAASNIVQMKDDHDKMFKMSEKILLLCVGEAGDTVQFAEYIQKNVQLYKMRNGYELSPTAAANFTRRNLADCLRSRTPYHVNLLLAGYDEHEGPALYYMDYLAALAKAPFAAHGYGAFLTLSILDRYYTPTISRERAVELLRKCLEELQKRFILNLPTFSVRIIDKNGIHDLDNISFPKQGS
smiles,measurement,setting,value
CC(C)C[C@H](NC(=O)CCn1ccc2ccccc2c1=O)B(O)O,GI50,[1],1.97 µM
same,LC50 (concentration killing 50% of cells),[1],31.7 µM
same,TGI,[1],5.66 µM
same,GI50,HT-29,3.68 µM
same,LC50,HT-29,> 100 µM
same,TGI,HT-29,48.7 µM
same,GI50,IGROV-1,12.3 µM
same,LC50,IGROV-1,> 100 µM
same,TGI,IGROV-1,> 100 µM
same,GI50,COLO 205,5.06 µM
same,TGI,COLO 205,> 100 µM
same,CC50,COLO 205; [16],> 100 µM
same,growth at 10 µM,[2],32.3%
same,Ki,Chymotrypsinogen A,Not Active
same,GI50,[3]; UACC-257,3.68 µM
same,TGI,[3]; UACC-257,33.8 µM
same,CC50,"[3]; UACC-257, read-out: LC50 (the source's name)",> 100 µM
same,GI50,MDA-MB-231,9.45 µM
same,TGI,MDA-MB-231,59.3 µM
same,CC50,MDA-MB-231; [16],> 100 µM
same,growth at 10 µM,[4],73.1%
same,GI50,HOP-62,4.51 µM
same,TGI,HOP-62,22.1 µM
same,CC50,HOP-62; [16],96.4 µM
same,GI50,[5]; BT-549,2.21 µM
same,TGI,[5]; BT-549,17.1 µM
same,CC50,"[5]; BT-549, read-out: LC50 (the source's name)",> 100 µM
same,GI50,MCF7,4.35 µM
same,TGI,MCF7,> 100 µM
same,CC50,MCF7; [16],> 100 µM
same,GI50,[6],18.8 µM
same,LC50,[6],> 100 µM
same,TGI,[6],> 100 µM
same,GI50,NCI-H322M,76.8 µM
same,TGI,NCI-H322M,> 100 µM
same,CC50,NCI-H322M; [16],> 100 µM
same,GI50,SK-MEL-28,3.27 µM
same,TGI,SK-MEL-28,> 100 µM
same,CC50,SK-MEL-28; [16],> 100 µM
same,GI50,NCI-H23,25.4 µM
same,TGI,NCI-H23,> 100 µM
same,CC50,NCI-H23; [16],> 100 µM
same,GI50,A498,1.22 µM
same,LC50,A498,> 100 µM
same,TGI,A498,4.79 µM
same,inhibition,[7],inactive
same,GI50,NCI-H522,2.61 µM
same,LC50,NCI-H522,> 100 µM
same,TGI,NCI-H522,8.09 µM
same,GI50,SNB-19,8.02 µM
same,TGI,SNB-19,> 100 µM
same,CC50,SNB-19; [16],> 100 µM
same,growth at 10 µM,[8],38.1%
same,GI50,[9]; HOP-92,10.9 µM
same,TGI,[9]; HOP-92,67.1 µM
same,CC50,"[9]; HOP-92, read-out: LC50 (the source's name)",> 100 µM
same,GI50,RPMI-8226,1.06 µM
same,TGI,RPMI-8226,7.07 µM
same,CC50,RPMI-8226; [16],> 100 µM
same,GI50,A549,8.41 µM
same,TGI,A549,> 100 µM
same,CC50,A549; [16],> 100 µM
same,GI50,K562,4.97 µM
same,TGI,K562,> 100 µM
same,CC50,K562; [16],> 100 µM
same,GI50,[10]; HCT-15,9.57 µM
same,TGI,[10]; HCT-15,> 100 µM
same,CC50,"[10]; HCT-15, read-out: LC50 (the source's name)",> 100 µM
same,GI50,TK-10,2.93 µM
same,LC50,TK-10,> 100 µM
same,TGI,TK-10,9.8 µM
same,GI50,786-0,4.76 µM
same,TGI,786-0,> 100 µM
same,CC50,786-0; [16],> 100 µM
same,GI50,U-251,4.23 µM
same,TGI,U-251,> 100 µM
same,CC50,U-251; [16],> 100 µM
same,GI50,PC-3,5.77 µM
same,TGI,PC-3,> 100 µM
same,CC50,PC-3; [16],> 100 µM
same,GI50,CAKI-1,2.93 µM
same,TGI,CAKI-1,27 µM
same,CC50,CAKI-1; [16],> 100 µM
same,GI50,NCI-H226,1.47 µM
same,TGI,NCI-H226,3.24 µM
same,CC50,NCI-H226; [16],7.15 µM
same,growth at 10 µM,[11],52%
same,GI50,ACHN,1.75 µM
same,TGI,ACHN,> 100 µM
same,CC50,ACHN; [16],> 100 µM
same,GI50,[12],2.11 µM
same,TGI,[12],6.78 µM
same,CC50,[12]; [16],> 100 µM
same,GI50,[13]; SF-539,1.61 µM
same,TGI,[13]; SF-539,5.62 µM
same,CC50,"[13]; SF-539, read-out: LC50 (the source's name)",> 100 µM
same,growth at 10 µM,[14],21.1%
same,GI50,[15]; OVCAR-8,15.3 µM
same,TGI,[15]; OVCAR-8,> 100 µM
same,CC50,"[15]; OVCAR-8, read-out: LC50 (the source's name)",> 100 µM
same,GI50,SK-MEL-2,3.58 µM
same,LC50,SK-MEL-2,> 100 µM
same,TGI,SK-MEL-2,32.5 µM
